The structures appear in SMILES notation. Among all 190,000 compounds or so, about 660 (0.35%) were called active. This is one part of a sample in which actives are shown more often than they occur.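 The calls were made as follows: active = activation factor of 2 or more at 20 µM; inactive = the rest.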

Chain of Mannose-6-phosphate isomerase (Homo sapiens) (P34949 whole entry, looked up): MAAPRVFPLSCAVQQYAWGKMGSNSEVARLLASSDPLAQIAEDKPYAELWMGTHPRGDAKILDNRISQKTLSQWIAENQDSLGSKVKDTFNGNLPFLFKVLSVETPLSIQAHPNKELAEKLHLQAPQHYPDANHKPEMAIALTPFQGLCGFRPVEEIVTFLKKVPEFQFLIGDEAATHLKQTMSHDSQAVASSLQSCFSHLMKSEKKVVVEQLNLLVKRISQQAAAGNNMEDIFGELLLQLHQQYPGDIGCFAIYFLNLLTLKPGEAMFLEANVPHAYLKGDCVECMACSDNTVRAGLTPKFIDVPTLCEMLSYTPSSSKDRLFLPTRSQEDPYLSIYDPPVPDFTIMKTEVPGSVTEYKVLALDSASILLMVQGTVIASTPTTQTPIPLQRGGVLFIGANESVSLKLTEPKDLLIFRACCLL

The test deals with Mannose-6-phosphate isomerase (Homo sapiens) (UniProt P34949). Kind of test: human PMI activators, high substrate, primary screen, biochemical, fluorescence intensity, near-saturating mannose 6-phosphate (AID 1216). The following applies: coupled PMI enzyme assay, resazurin fluorescence, 20 min; at 20 µM; stronger effect = higher value. In a few lines:
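Test system: Human PMI in coupled enzyme assay | Input: 15 ng/mL PMI | Medium: HEPES-buffered pH 7.4 with magnesium and detergent | Compound: One concentration, 20 µM, in 1% DMSO | Incubation: Enzyme reaction with compound 20 min at room temperature | Detection: Diaphorase-driven resazurin-to-resorufin fluorescence, excitation 544, emission 590 nm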
Background: Resazurin is reduced to fluorescent resorufin, in cell work by metabolically active cells.
For `O=C1N=c2ccccc2=C/C1=C\c1c(O)[nH]c(=S)[nH]c1=O`, the activation factor was 2.1 (active).
The result for `O=C(CSC1c2ccccc2-c2ccccc21)N/N=C/c1ccccc1` reads 0.9 (inactive); that for `Cc1ccc2c(c1)=C/C(=C\c1c(O)[nH]c(=O)[nH]c1=O)C(=O)N=2`, 0.5 (inactive); that for `Cc1cccc(OP(=O)(Oc2cccc(C)c2)OC(c2ccccc2)C(F)(F)F)c1` (stereo not given), 0.9 (inactive).
The result for `COc1ccccc1N=Nc1c(O)[nH]c(=S)[nH]c1=O` reads 0.9 (inactive).

The values above are taken from PubChem BioAssay AID1216 (Sanford-Burnham Center for Chemical Genomics, 2008).
